Data on 13 compounds can be found in paper PMC3625458 (Journal of medicinal chemistry, 2013).

What is called microsomal CLint is the capacity of the preparation to metabolise the compound, expressed as a volume cleared per time. Read a high microsomal CLint as faster metabolism. A word on the IC50: it is the point on the concentration scale where inhibition reaches its midpoint. Higher therefore signals weaker potency in that assay.

Data set [1] is described as follows: In vitro microsome stability assay. The note with it: rat, liver microsomes. It counts as in vitro ADME. (Liver microsomes are vesicles of endoplasmic reticulum, rich in cytochrome P450 enzymes.)
Data set [2] deals with T. gondii type II Pru-LUC strain. Kind of data set: Murine infection model of toxoplasmosis. The class given is in vivo, mouse. The note with it: 30 days post-infection, 5 mg/kg daily i.p. for 10 days.
In data set [3] the test system is T. gondii 2F clone of the type I RH strain in HFF cells. As to the kind of experiment: Inhibition of parasite growth in vitro in HFF monolayers. It counts as cell-based, Toxoplasma gondii.
In data set [4] the test system is T. gondii highly virulent RH strain. The note with it: cited from earlier work.
In another data set the target is CDPK1 G128M (Toxoplasma gondii, UniProt Q9BJF5, G128M). Kind of data set: CDPK1 G128M mutant kinase assay, syntide-2 peptide ELISA. It counts as biochemical. Background: In an ELISA, binding on a coated surface is turned into a signal by an enzyme label.
For data set [5], the target named is human calmodulin dependent kinase II alpha (αCaMKII) (Homo sapiens, UniProt Q9UQM7). Kind of data set: CaM Kinase II Assay CycLex kit. The class given is biochemical. In outline:
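Human αCaMKII activity measured with a commercial CaM kinase II assay kit following the maker's recommendations. Test compound in serial dilutions; all samples run in triplicate. Data normalized and log-transformed, then fit by non-linear regression to a sigmoidal dose-response curve with variable slope to obtain IC50.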

The target in another data set is CDPK1 G128S (Toxoplasma gondii, UniProt Q9BJF5, G128S). Kind of data set: CDPK1 G128S mutant kinase assay, syntide-2 peptide ELISA. The class given is biochemical.
The target of another data set is CDPK1 G128A (Toxoplasma gondii, UniProt Q9BJF5, G128A). As to the kind of experiment: CDPK1 G128A mutant kinase assay, syntide-2 peptide ELISA. The class given is biochemical.
The target of a further data set is CDPK1 G128T (Toxoplasma gondii, UniProt Q9BJF5, G128T). Kind of data set: CDPK1 G128T mutant kinase assay, syntide-2 peptide ELISA. The class given is biochemical.

Entries after “also recorded” stand apart in the source; their conditions may differ.

For `CC(C)n1nc(C(F)c2cccc(Cl)c2Cl)c2c(N)ncnc21` (centres unmarked) [Compound 26], in data set [1], the microsomal CLint was determined as 107 µL/min/mg.

Turning to `CC(C)n1nc(Cc2cc(F)cc(Cl)c2)c2c(N)ncnc21` [Compound 21], the microsomal CLint in [1] was over 350 µL/min/mg.

In [1], `CC(C)n1nc(Cc2cccc(Cl)c2Cl)c2c(N)ncnc21` [Compound 11] gave an intrinsic metabolic clearance (microsomal CLint) of 190 µL/min/mg. For the same compound, the “brain tissue cyst burden in surviving mice” value (“brain tissue cyst burden” for short) in data set [2] was “considerable variation in the reduction of cyst numbers”.

Take `CC(C)n1nc(C(O)c2cccc(Cl)c2Cl)c2c(N)ncnc21` (centres unmarked) [Compound 25]: the microsomal CLint in [1] is 68 µL/min/mg. In addition, the “activity against T. gondii” value in data set [3] is “inactive”.

Turning to `CC(C)(C)n1nc(Cc2cccc3ccccc23)c2c(N)ncnc21` [Compound 6, 1-napthylmethyl-PP], in data set [4] (10-fold higher doses, i.p. inoculation), the parasite burdens entry is listed as “modest reduction in parasite burdens”. Also, the “protection against lethal challenge” value in data set [4] (oral administration, RH strain) is listed as “failed to protect”.

`CC(C)(C)n1nc(Cc2cccc(Cl)c2F)c2c(N)ncnc21` [Compound 18] showed a microsomal CLint in data set [1] of over 350 µL/min/mg.

With `CC(C)(C)n1nc(Cc2cccc(Cl)c2)c2c(N)ncnc21` [Compound 3, 3-chloro-benzyl pyrazolo [3,4-d] pyrimidine], in [2], the “brain tissue cyst burden” value is reported as “considerable variation in the reduction of cyst numbers”.

In the case of `CC(C)(C)n1nc(Cc2ccc(F)c(Cl)c2)c2c(N)ncnc21` [Compound 20], in [1], the microsomal CLint is over 350 µL/min/mg.

`CC(C)(C)n1nc(Cc2cccc(Br)c2)c2c(N)ncnc21` [Compound 4, 3-bromo-benzyl pyrazolo [3,4-d] pyrimidine] yielded a microsomal CLint in data set [1] of over 350 µL/min/mg.

On to `CC(C)(C)n1nc(Cc2cc(F)cc(F)c2)c2c(N)ncnc21` [Compound 24], for which the “brain tissue cyst burden” value in data set [2] (5 mg/kg) was “much more potent and uniform protection; also recorded: most effective in reducing the chronic burden of CNS infection”.

`CCc1nc(N)nc(N)c1-c1ccc(Cl)cc1` [pyrimethamine, reference compound]: in data set [3] (4 h vs 24 h treatment, growth to 72 h), the “treatment time required to demonstrate potent inhibition of growth” value is recorded as “at least 24 h”.

With `Cc1cccc(Cc2nn(C(C)(C)C)c3ncnc(N)c23)c1` [Compound 1, 3-methyl-benzyl pyrazolo [3,4-d] pyrimidine], the IC50 at CDPK1 G128M is over 10000 nM; in data set [5] it was over 10000 nM; at CDPK1 G128S it was 22.9 ± 7.5 nM; on CDPK1 G128A, 13.7 ± 7.1 nM; on CDPK1 G128T, 222 ± 43.7 nM. Besides, the “sensitivity of Met gatekeeper TgCDPK1” value at CDPK1 G128M (Gly to Met) is reported as “completely insensitive”. Also, the “sensitivity of human CamKIIα” value in [5] (Phe gatekeeper) was “completely resistant”. Also, the “shift in potency vs Gly gatekeeper” value at CDPK1 G128S (Gly to Ser) and at CDPK1 G128A (Gly to Ala) was 3-5 fold throughout. Further, the “microsome stability” value in data set [1] was “extremely unstable; also recorded: poor microsome stability”. Also, the “additional decrease in inhibition” value on CDPK1 G128T (Gly to Thr, relative to Ala or Ser) was determined as 10 fold.

With `CC(C)(C)n1nc(Cc2cc(Cl)ccc2F)c2c(N)ncnc21` [Compound 10], in [1], the microsomal CLint worked out at 250 µL/min/mg.
